SENP8 block-1 – inhibitors of human SENP8 protease; inhibition, % at 10 µM; purified SENP8, Z-RLRGG-aminoluciferin cleavage, luminescence; hit rate 1.2% among 330,000; in the data active = inhibition above about 50%
Target sequence (Q96LD8 whole entry, looked up): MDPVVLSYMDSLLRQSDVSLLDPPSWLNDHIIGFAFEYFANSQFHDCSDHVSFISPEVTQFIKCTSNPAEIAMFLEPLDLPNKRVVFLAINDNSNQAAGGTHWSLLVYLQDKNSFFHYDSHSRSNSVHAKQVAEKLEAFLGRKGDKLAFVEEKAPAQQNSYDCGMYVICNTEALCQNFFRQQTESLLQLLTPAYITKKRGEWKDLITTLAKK
SENP6 block – blocks the human protease SENP6 | hit rate 1.8% among 330,000 | Q9GZR1 | inhibition, % at 10 µM | AID 2599 | Recombinant SENP6 catalytic domain, aminoluciferin luminescence;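 active = inhibition above about 50% at the single tested dose, limit read from the data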
SENP8 block-2 – blocks human SENP8 cleavage of Nedd8 substrate | recombinant SENP8, Nedd8 substrate fluorescence | hit rate 0.64% among 360,000 | inhibition, % at 20 µM; in the data active = inhibition mostly above about 40%, no sharp cut-off; inactive = mostly below about 27%
SENP1 FRET inh – blocks the human SENP1 SUMO protease catalytic domain. AID 624204. Q9P0U3. hit rate 0.21% among 360,000. inhibition, % at 10 µM. recombinant SENP1 catalytic domain, CyPet-SUMO1-YPet FRET cleavage;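 active = inhibition at least 30% at 10 µM, raw YFP signal under a set limit, fluorescence ratio 0.5 to 1.5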
Target sequence (Q9P0U3 419-644 limits assumed): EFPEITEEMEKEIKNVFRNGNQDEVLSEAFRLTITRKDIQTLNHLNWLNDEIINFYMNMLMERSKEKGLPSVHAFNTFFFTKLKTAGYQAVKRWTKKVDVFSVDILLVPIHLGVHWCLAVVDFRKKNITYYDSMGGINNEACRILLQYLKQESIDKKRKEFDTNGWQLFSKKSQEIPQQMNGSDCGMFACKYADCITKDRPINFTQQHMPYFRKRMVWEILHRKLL
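material = recombinant human SENP1 catalytic domain, His6-tagged | quantity = 20 pM enzyme | reagent = 25 nM SUMO1 FRET substrate | compound dosing = 10 µM single point, 0.5% DMSO | timing = 50 min enzyme reaction, room temperature, light-protected | detection = FRET, CFP and YFP emission | control set = no-enzyme low, enzyme-DMSO high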
HSP90 inh – blocks HSP90-mediated luciferase refolding in reticulocyte lysate | Rabbit reticulocyte lysate, luciferase refolding luminescence, 3 h | inhibition, % at 5.6 µM | hit rate 0.91% among 290,000 | AID 1789;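 active = inhibition above the screen-wide mean plus 3 SD, computed separately per campaign, cut at about 16% in these data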;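 also: inhibitors lower the luminescence because luciferase stays unfolded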
SENP7 block – SENP7 protease inhibition; Q9BQF6; recombinant SENP7, Z-RLRGG-aminoluciferin luminescence, 40 min; inhibition, % at 5 µM; hit rate 1.5% among 330,000; AID 434973;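 active = inhibition above about 50% at the single test dose, limit read from the data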
SENP8 conf – human SENP8 inhibition, confirmed. hit rate 40% among 6,200. inhibition, % at 12.5 µM. Recombinant SENP8, Z-RLRGG-aminoluciferin luminescence, 60 min. shares compounds with SENP7 block;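 active = mean inhibition across replicates above about 50%, limit read from the data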
SENP6 conf – confirmation of human SENP6 protease inhibitors; shares compounds with SENP7 block; recombinant SENP6, Z-RLRGG-aminoluciferin luminescence; hit rate 58% among 6,200; inhibition, % at 12.5 µM
SENP7 confirm – confirmation of human SENP7 protease inhibitors | inhibition, % at 12.5 µM | recombinant SENP7, Z-RLRGG-aminoluciferin luminescence, 40 min | hit rate 69% among 6,200 | shares compounds with SENP7 block | AID 488917
Casp3 select – caspase-3 inhibition (SENP selectivity assay); purified caspase-3, Z-DEVD-aminoluciferin luminescence, 60 min; hit rate 60% among 6,200; inhibition, % at 12.5 µM; shares compounds with SENP7 block;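 active = mean inhibition above about 50%, limit read from the data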
Target sequence (P42574 28-227 limits assumed): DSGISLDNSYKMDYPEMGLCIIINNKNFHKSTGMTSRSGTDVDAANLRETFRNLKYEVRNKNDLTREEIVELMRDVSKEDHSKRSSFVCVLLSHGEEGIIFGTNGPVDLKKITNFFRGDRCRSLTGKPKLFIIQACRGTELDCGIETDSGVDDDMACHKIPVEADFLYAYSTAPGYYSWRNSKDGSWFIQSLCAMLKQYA
Luc interf – interferes with luciferase luminescence in SENP counter-screen; shares compounds with SENP7 block; Pre-incubated SENP8/Z-RLRGG-aminoluciferin, luciferase luminescence interference; inhibition, % at 12.5 µM; hit rate 39% among 6,200;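 active = mean inhibition above about 50% when retested at one dose, limit read from the data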
Each line names hits and unclear results; the compound was inactive in the other large screens (follow-up assays come after a bar, where shown). Sampled rows, rich in hits. Any-hit rate of the full collection: about 2.9%.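 The calls were made as follows, unless noted: active = mean inhibition above about 50% in the one-dose retest (limit read from the data); inactive = the rest.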

Cc1ccsc1C(=O)OCC(=O)c1ccc(OC(F)F)cc1	SENP8 block-1 94.1, SENP6 block 94.8, SENP7 block 96.7 (no result: HSP90 inh) | SENP8 conf 69.2 | SENP6 conf 91.4 | SENP7 confirm 101.8 | Casp3 select 92.2 | Luc interf inactive
CC1(C(=O)NS(=O)(=O)C2CC2)CCCN(C(=O)/C=C/c2ccccc2)C1 (stereo not given)	none (no result: SENP8 block-1, SENP6 block, HSP90 inh, SENP7 block)
CSc1cccc(NC(=O)Nc2ccccc2C(N)=O)c1	SENP8 block-1 63.6, SENP6 block 76.6, SENP7 block 77.9 | SENP8 conf inactive | SENP6 conf 63.9 | SENP7 confirm 87.0 | Casp3 select 62.7 | Luc interf inactive
O=C(O)c1cccc(NC(=O)c2ccc(Cl)c(S(=O)(=O)N3CCCCCC3)c2)c1	SENP8 block-1 78, SENP6 block 85, SENP7 block 85 | SENP8 conf 90 | SENP6 conf 89 | SENP7 confirm 98 | Casp3 select 55 | Luc interf 79
OC(c1ccc(F)c(F)c1)c1ncc(-c2cccc(F)c2)[nH]1 (stereo not given)	none (no result: SENP8 block-1, SENP6 block, HSP90 inh, SENP7 block)
NC(=O)CC(NC(=O)Cc1ccc(Cl)cc1)c1ccc(NCc2ccccc2)c([N+](=O)[O-])c1 (stereo not given)	none (no result: HSP90 inh)
COc1ccc(F)cc1S(=O)(=O)N1CC(C)CC(C)C1 (stereo not given)	none
CC(=O)NC1Sc2ccccc2N=C1c1ccccc1 (stereo not given)	SENP8 block-1 84, SENP6 block 89, SENP7 block 85 | SENP8 conf inactive | SENP6 conf 69 | SENP7 confirm 97 | Casp3 select 66 | Luc interf inactive
CCc1ccccc1N1C(=O)C2CC=CCC2C1=O (stereo not given)	none
c1ccc(-c2nnc(-c3ccccc3)o2)cc1	SENP8 block-1 78.9, SENP6 block 87.2, SENP7 block 91.5 | SENP8 conf 72.5 | SENP6 conf 82.4 | SENP7 confirm 96.0 | Casp3 select 87.8 | Luc interf 66.4
CC(=O)c1ccc(NC(=O)COC(=O)c2nc(Cl)ccc2Cl)cc1	none
CCOc1cc(/C=C2\C(=O)N(c3ccc(C(N)=O)cc3)N=C2C)ccc1OC(=O)c1cccs1	SENP6 block 62.8, SENP8 block-2 66.0, SENP7 block 67.8 | SENP8 conf inactive | SENP6 conf inactive | SENP7 confirm inactive | Casp3 select inactive | Luc interf inactive
COC(=O)/C(C#N)=C1/C=Cc2ccccc2N1	none
O=C(Nc1ccc(Cl)cc1Cl)C1=Cc2ccccc2OC1	SENP7 block 51 | SENP8 conf inactive | SENP6 conf inactive | SENP7 confirm inactive | Casp3 select inactive | Luc interf inactive
N/C(=N\OC(=O)c1ccc(F)cc1)c1nonc1N	SENP8 block-1 94.0, SENP6 block 95.6, SENP7 block 98.5 | SENP8 conf 97.5 | SENP6 conf 98.1 | SENP7 confirm 102.4 | Casp3 select 97.9 | Luc interf 87.3
C/C(CCC(C)C)=N\Nc1ccc(S(N)(=O)=O)cc1[N+](=O)[O-]	none
O=C(Nc1ccc2c(c1)CCC2)c1ccccc1F	SENP8 block-1 70.2, SENP6 block 92.0, SENP7 block 79.7 | SENP8 conf inactive | SENP6 conf 85.9 | SENP7 confirm 98.9 | Casp3 select 85.2 | Luc interf 84.7
N#CC1(c2ccccc2)CCN(S(=O)(=O)c2ccc(OC(F)(F)F)cc2)CC1	none
CN(C(=O)OC(C)(C)C)c1ccc(-c2nc3ccccc3s2)cc1	SENP8 block-1 95, SENP6 block 100, SENP7 block 100 (no result: HSP90 inh) | SENP8 conf 95 | SENP6 conf 97 | SENP7 confirm 100 | Casp3 select 93 | Luc interf inactive
COc1ccccc1NC(=S)NNC(=O)c1ccc(Cl)cc1Cl	SENP6 block 72, SENP7 block 54 | SENP8 conf inactive | SENP6 conf inactive | SENP7 confirm inactive | Casp3 select inactive | Luc interf inactive
CCC(=NCc1ccccc1)c1c(C(F)(F)F)[nH]n(-c2nc3ccccc3s2)c1=O	SENP8 block-1 60, SENP6 block 85, SENP7 block 89 | SENP8 conf inactive | SENP6 conf inactive | SENP7 confirm inactive | Casp3 select 64 | Luc interf inactive
COc1ccccc1CNC(=O)C[C@H]1CC[C@@H]2[C@H](COC[C@H](O)CN2Cc2ccc3c(c2)OCO3)O1	none (no result: SENP8 block-1, SENP6 block, HSP90 inh, SENP7 block)
CCOC(=O)c1cnc(SC)nc1Oc1cccc(NC(=O)c2cccc(Cl)c2Cl)c1	none
O=C(COC(=O)COc1cccc(C(F)(F)F)c1)NC(=O)NC1CCCCC1	none (no result: HSP90 inh)
CC(=O)NC1=C(N(C)C2CCS(=O)(=O)C2)C(=O)c2ccccc2C1=O (stereo not given)	SENP6 block 66.9, SENP8 block-2 66.1 | SENP8 conf inactive | SENP6 conf 74.1 | SENP7 confirm inactive | Casp3 select inactive | Luc interf inactive
Cc1cc(C(=O)N/N=C/c2ccc(-c3cccc(Cl)c3Cl)o2)n[nH]1	none
CC(C)c1nc(SCC(=O)Nc2ccc(N(C)C)cc2)c2ccccc2n1	none
CC(=O)Nc1ccccc1OCC(=O)NCC(F)(F)F	none
Cc1cccnc1NC(=O)c1cc2ccccc2oc1=O	SENP7 block 91 | SENP8 conf 53 | SENP6 conf 52 | SENP7 confirm 80 | Casp3 select 68 | Luc interf inactive
O=C(CSc1nc2ccccc2c(=O)n1CC1CCCO1)NCCc1ccccc1 (stereo not given)	none
C=CCOC(=O)c1sc(NC(=O)c2ccco2)nc1C	SENP7 block 55.8 | SENP8 conf inactive | SENP6 conf inactive | SENP7 confirm inactive | Casp3 select inactive | Luc interf inactive
CN(C)CCCNc1cc(O)c2ncccc2c1	SENP6 block 74 (no result: HSP90 inh) | SENP8 conf inactive | SENP6 conf 62 | SENP7 confirm inactive | Casp3 select 90 | Luc interf inactive
COc1ccc(-c2nc(C#N)c(N3CCCCC3)o2)cc1	none
COc1ccc2oc(=N)c(C(=O)Nc3ccccc3)cc2c1	SENP6 block 62, SENP7 block 72 | SENP8 conf inactive | SENP6 conf inactive | SENP7 confirm 69 | Casp3 select 57 | Luc interf inactive

Screens: PubChem, several laboratories
